A selection: hits, their analogues and other compounds. The true share with any hit is near 1.9%.
VIM-2 inhibitor = VIM-2 metallo-beta-lactamase inhibitors, primary screen, biochemical, epi-absorbance readout, Pseudomonas aeruginosa enzyme. purified VIM-2, nitrocefin hydrolysis, epi-absorbance fluorescence. inhibition, % at 5.6 µM. actives 0.89% (n = 290,000). AID 1527, 2009;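 active = inhibition above the mean of all tested compounds plus 3 SD, cutoff set per screening run, cut at about 7.5% in these data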;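 also: red hydrolysis product quenches plate fluorescence so inhibitors raise well fluorescence; 0% = enzyme with DMSO and 100% = DMSO without enzyme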
NadD block = inhibitors of S. aureus NadD, primary screen, biochemical, colorimetric, uHTS | inhibition, % at 20 µM | actives 0.78% (n = 360,000) | purified NadD enzyme, colorimetric absorbance read-out | AID 602399, 2012 | Nicotinate-nucleotide adenylyltransferase NadD (Staphylococcus aureus N315); in the data active = inhibition above about 26%
core dimer inh = inhibitors of HCV core protein dimerization, primary screen, biochemical, TR-FRET, high-throughput. actives 0.33% (n = 300,000). TR-FRET GST/Flag-core106 dimerization, 1536-well. inhibition, % at 5 µM. AID 1899, 2009;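 active = inhibition above the mean of all tested compounds plus 3 SD, set per screening campaign, cut at about 45% in these data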
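System: GST-tagged and Flag-tagged HCV core protein residues 1-106 / Input: core106 proteins, GST 13.5 nM and Flag 17 nM / Buffer or medium: KF-containing HEPES buffer, pH 7.45, DTT, CHAPS, BSA / Probe or stimulus: Eu-anti-GST and XL665-anti-Flag labelled anti-tag antibodies / Schedule: 4 h, 22.5 °C incubation / Technique: TR-FRET 671 and 617 nm emission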
IMP-1 inh = IMP-1 metallo-beta-lactamase inhibitors, primary screen, biochemical, epi-absorbance readout, Pseudomonas aeruginosa enzyme; purified IMP-1, nitrocefin hydrolysis, epi-absorbance fluorescence; inhibition, % at 5.6 µM; actives 0.45% (n = 290,000);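 active = inhibition above the mean plus 3 SD of all compounds in the same screening run, cut at about 4.5% in these data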;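 also: 0% = IMP-1 with DMSO and 100% = DMSO wells lacking enzyme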
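system = purified recombinant IMP-1 beta-lactamase | amount = 0.2 nM IMP-1, as dispensed | medium = HEPES buffer pH 7.1 with ZnSO4 and Brij 35 | times = 25 °C, 15 min preincubation, 25 min reaction | detection = plate fluorescence quenching by hydrolysis product, ex 480/em 530 nm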
NadD inh conf = inhibitors of S. aureus NadD, confirmation, biochemical, colorimetric, single concentration; inhibition, % at 20 µM; shares compounds with NadD block; purified S. aureus NadD, colorimetric enzyme assay; actives 13% (n = 2,000); AID 624309, 2012; in the data active = inhibition mostly above about 42%, no sharp cut-off; inactive = mostly below about 42%
Starred values were filed as active, the others as inactive; / = no result shown.

SMILES	VIM-2 inhibitor	NadD block	core dimer inh	IMP-1 inh	NadD inh conf
CC(C)C[C@H]1CNC(=O)C(=O)N1C[C@@H]1CCCN1C[C@H](Cc1ccc(O)cc1)N1C[C@H](Cc2ccccc2)N(CC2CCCCCC2)C(=O)C1=O	/	33.8*	/	/	37.3
N#CC1C=Cc2c(ccc3ccccc23)N1C(=O)c1ccccc1 (stereo not drawn)	/	-3.4	/	/	/
O=C(c1ccc2snnc2c1)N1CCCCC1	-1.8	51.7*	-2.0	-2.2	1.3
CN1CCN(CC(O)COc2ccc(OCC(O)CN3CCN(C)CC3)cc2)CC1 (stereo not drawn)	-0.7	6.9	-8.1	0.8	/
COc1cccc2c(=O)c3cccc(N)c3[nH]c12	2.5	38.5*	23.0	0.0	10.4
COc1ccc(/C=N/NC(=O)c2nc(-c3ccccc3)n(-c3ccccc3)n2)cc1	-3.9	7.5	0.5	-4.0	/
O=[N+]([O-])c1ccc(O)c(-c2nn[nH]n2)c1	-3.8	0.2	-8.7	-1.1	/
O=C(O)c1cc(-c2ccc(/C=C3\NC(=O)N(c4ccccc4)C3=O)o2)ccc1Cl	-2.1	-3.3	-2.8	-0.8	/
CN(C=O)c1cc([N+](=O)[O-])ccc1OCc1ccccc1	/	-2.4	/	/	/
CN1CCC[C@H]1CCNc1ccc2c(=O)c3ccccc3n(C)c2c1	/	28.4	/	/	/
Cn1c2ccccc2c(=O)c2ccc(C#Cc3ccc(N)cc3)cc21	5.2	50.6*	11.4	-1.3	43.8
O=C(NCc1ccc2[nH]c3c(c2c1)CCCC3)N1CCOCC1	-0.1	/	8.1	-0.9	/
Cc1cccc(CSc2ccc3nnc(-c4ccccn4)n3n2)c1	3.0	6.7	-1.4	-4.9	/
CCC(=O)Nc1nnc(S(=O)(=O)N(C)c2ccccc2)s1	1.4	2.1	/	1.5	/
CN(C)CCN(CC1CCCN(Cc2ccccc2F)C1)C(=O)c1ccc(Cl)cc1 (stereo not drawn)	-1.6	-8.3	-8.7	-1.1	/
CC(C)CC(C(=O)Nc1oc(-c2ccccc2)c(-c2ccccc2)c1C#N)N1C(=O)c2ccccc2C1=O (stereo not drawn)	-4.9	35.9*	76.4*	-1.4	12.8
O=C1CC2(CCN(C(=O)C(=O)c3c[nH]c4ccccc34)CC2)Oc2ccccc21	-0.7	-2.9	1.4	-3.5	/
Cc1cccn2c(=O)c3cc(S(=O)(=O)c4ccc(F)cc4)c(=N)n(Cc4ccco4)c3nc12	1.6	35.1*	16.4	-0.8	6.9
COc1ccc(S(=O)(=O)Nc2cccc(-c3ccc(N4CCCCCC4)nn3)c2)c(OC)c1	-1.2	28.2*	16.0	-1.3	36.0
NC(=O)[C@@H]1CC2(CC(c3cccc(NC(=O)COc4ccc(Cl)cc4)c3)=NO2)CN1C(=O)COc1ccc(Cl)cc1 (stereo partly drawn)	/	47.9*	19.3	/	24.1
CN1CCN([C@H]2CS(=O)(=O)N[C@@H]2COCc2ccccc2)CC1	/	-4.1	/	/	/
O=C(/C=C/c1ccco1)NC(=S)Nc1nc(-c2ccc3ccccc3c2)cs1	0.5	30.3*	22.1	0.3	1.6
CC(Cc1cccnc1)NC(=O)c1cc(COc2ccc(F)cc2Cl)on1 (stereo not drawn)	-3.3	1.7	-4.5	-2.8	/
Oc1ccc(C[C@H]2CNC(=S)N2C[C@H]2CCCN2C[C@H](Cc2ccccc2)N2C[C@H](Cc3ccc(O)cc3)N(CC3CCCCCC3)C2=S)cc1	/	43.1*	/	/	13.6
COc1ccc(NC(=O)CN(C)S(=O)(=O)c2ccc(Cl)cc2)cn1	/	-2.6	/	/	/
COc1ccc(-c2cc(C#N)nc(N3CCNCC3)n2)cc1	2.2	44.9*	1.4	-6.3	37.3
CN(CCCn1cnc2c(OCc3ccccc3)ncnc21)Cc1ccco1	/	-1.7	/	/	/
CCN(C(=O)Cc1c(C(=O)O)n(C)c2ccccc12)c1cccc(C)c1	-1.1	-6.0	3.3	-2.0	/
COc1ccc(C2C(C#N)=C3NC(=O)c4c(sc5c4CCCCC5)N3C3=C2C(=O)CC(C)(C)C3)cc1 (stereo not drawn)	-1.0	61.2*	46.0*	-1.3	24.8
